ChEMBL document CHEMBL1221233, “4''-O-(omega-Quinolylamino-alkylamino)propionyl derivatives of selected macrolides with the activity against the key erythromycin resistant respiratory pathogens” (2010)
In brackets after ≈: the same amount, converted by molar mass.

How the values were obtained:
Assay type in all cases: functional
Streptococcus pyogenes [1] = assay: Antibacterial activity against efflux-mediated macrolide-resistance Streptococcus pyogenes 2 Finland by broth microdilution method
Outline: (§1)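 MIC by CLSI broth microdilution. In the streptococcal medium, 5% horse serum replaced lysed blood. Compounds were tested as two-fold serial dilutions. Strains were first grown on Columbia agar with 5% sheep blood. The MIC was read as the lowest concentration inhibiting growth.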

Streptococcus pneumoniae [2] = assay: Antibacterial activity against constitutive MLS resistance Streptococcus pneumoniae 58 by broth microdilution method; outline: as §1
Streptococcus pyogenes [3] = assay: Antibacterial activity against constitutive MLS resistance sStreptococcus pyogenes 166 GR-Micro by broth microdilution method; outline: as §1
Staphylococcus aureus [4] = assay: Antibacterial activity against inducible resistance to macrolide, licosamide and streptogramin Staphylococcus aureus 90256 by broth microdilution method
Outline: (§2)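 Staphylococci were grown on Mueller-Hinton agar and then tested by CLSI-guideline broth microdilution against two-fold serial dilutions of compound. The result was recorded as the minimum inhibitory concentration.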

Staphylococcus aureus [5] = assay: Antibacterial activity against efflux-mediated macrolide-resistance Staphylococcus aureus PK1 by broth microdilution method; outline: as §2
Haemophilus influenzae = assay: Antibacterial activity against Haemophilus influenzae ATCC 49247 by broth microdilution method
Outline: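 MIC by broth microdilution following CLSI guidelines, expressed in units of lg/mL. Twofold dilutions prepared in 96-well plates. H. influenzae grown on Mueller-Hinton chocolate agar before testing.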

Streptococcus pneumoniae [6] = assay: Antibacterial activity against efflux-mediated macrolide-resistance Streptococcus pneumoniae Ci137 by broth microdilution method; outline: as §1
Streptococcus pneumoniae [7] = assay: Antibacterial activity against inducible resistance to macrolide and constitutive resistance to lincosamide Streptococcus pneumoniae 134 GR M by broth microdilution method; outline: as §1

SMILES	MIC (Streptococcus pyogenes [1]) [µg/mL]	MIC (Streptococcus pneumoniae [2]) [µg/mL]	MIC (Streptococcus pyogenes [3]) [µg/mL]	MIC (Staphylococcus aureus [4]) [µg/mL]	MIC (Staphylococcus aureus [5]) [µg/mL]	MIC (Haemophilus influenzae) [µg/mL]	MIC (Streptococcus pneumoniae [6]) [µg/mL]	MIC (Streptococcus pneumoniae [7]) [µg/mL]
CC[C@H]1OC(=O)[C@H](C)[C@@H](O[C@H]2C[C@@](C)(OC)[C@@H](OC(=O)CCNCCNc3ccc4c(c3)c(=O)c(C(=O)O)cn4C3CC3)[C@H](C)O2)[C@H](C)[C@@H](O[C@@H]2O[C@H](C)C[C@H](N(C)C)[C@H]2O)[C@](C)(O)C[C@@H](C)CN(C)[C@H](C)[C@H]2OC(=O)O[C@@]21C	0.25 (≈ 0.224 µM)	0.25 (≈ 0.224 µM)	≤ 0.125	2 (≈ 1.79 µM)	1 (≈ 0.896 µM)	2 (≈ 1.79 µM)	≤ 0.125	0.25 (≈ 0.224 µM)
CC[C@H]1OC(=O)[C@H](C)[C@@H](O[C@H]2C[C@@](C)(OC)[C@@H](OC(=O)CCN(C)CCNc3cc4c(=O)c(C(=O)O)cn(C5CC5)c4cc3Cl)[C@H](C)O2)[C@H](C)[C@@H](O[C@@H]2O[C@H](C)C[C@H](N(C)C)[C@H]2O)[C@](C)(O)C[C@@H](C)CN(C)[C@H](C)[C@H]2OC(=O)O[C@@]21C	≤ 0.125	1 (≈ 0.858 µM)	1 (≈ 0.858 µM)	2 (≈ 1.72 µM)	1 (≈ 0.858 µM)	4 (≈ 3.43 µM)	≤ 0.125	2 (≈ 1.72 µM)
CC[C@H]1OC(=O)[C@H](C)[C@@H](O[C@H]2C[C@@](C)(OC)[C@@H](OC(=O)CCN(C)CCNc3cc4c(cc3F)c(=O)c(C(=O)O)cn4C3CC3)[C@H](C)O2)[C@H](C)[C@@H](O[C@@H]2O[C@H](C)C[C@H](N(C)C)[C@H]2O)[C@](C)(O)C[C@@H](C)CN(C)[C@H](C)[C@H]2OC(=O)O[C@@]21C	≤ 0.125	1 (≈ 0.871 µM)	16 (≈ 13.9 µM)	4 (≈ 3.48 µM)	2 (≈ 1.74 µM)	8 (≈ 6.97 µM)	≤ 0.125	2 (≈ 1.74 µM)
CC[C@H]1OC(=O)[C@H](C)[C@@H](O[C@H]2C[C@@](C)(OC)[C@@H](OC(=O)CCN(C)CCNc3ccc4c(c3)c(=O)c(C(=O)O)cn4C3CC3)[C@H](C)O2)[C@H](C)[C@@H](O[C@@H]2O[C@H](C)C[C@H](N(C)C)[C@H]2O)[C@](C)(O)C[C@@H](C)CN(C)[C@H](C)[C@H]2OC(=O)O[C@@]21C	≤ 0.125	1 (≈ 0.885 µM)	0.5 (≈ 0.442 µM)	8 (≈ 7.08 µM)	1 (≈ 0.885 µM)	4 (≈ 3.54 µM)	≤ 0.125	1 (≈ 0.885 µM)
CC[C@H]1OC(=O)[C@H](C)[C@@H](O[C@H]2C[C@@](C)(OC)[C@@H](O)[C@H](C)O2)[C@H](C)[C@@H](O[C@@H]2O[C@H](C)C[C@H](N(C)C)[C@H]2O)[C@](C)(O)C[C@@H](C)CN(C)[C@H](C)[C@@H](O)[C@]1(C)O [AZITHROMYCIN]	8 (≈ 10.7 µM)	> 64	> 64	> 64	> 64	1 (≈ 1.34 µM)	8 (≈ 10.7 µM)	> 64
CC[C@H]1OC(=O)[C@H](C)[C@@H](O[C@H]2C[C@@](C)(OC)[C@@H](O)[C@H](C)O2)[C@H](C)[C@@H](O[C@@H]2O[C@H](C)C[C@H](N(C)C)[C@H]2O)[C@](C)(OC)C[C@@H](C)C(=O)[C@H](C)[C@@H](O)[C@]1(C)O [CLARITHROMYCIN]	4 (≈ 5.35 µM)	> 16	> 16	> 64	> 64	8 (≈ 10.7 µM)	4 (≈ 5.35 µM)	> 64
CC[C@H]1OC(=O)[C@H](C)C(=O)[C@H](C)[C@@H](O[C@@H]2O[C@H](C)C[C@H](N(C)C)[C@H]2O)[C@](C)(OC)C[C@@H](C)C(=O)[C@H](C)[C@H]2N(CCCCn3cnc(-c4cccnc4)c3)C(=O)O[C@]12C [TELITHROMYCIN]	0.5 (≈ 0.616 µM)	0.25 (≈ 0.308 µM)	16 (≈ 19.7 µM)	≤ 0.125	≤ 0.125	2 (≈ 2.46 µM)	0.25 (≈ 0.308 µM)	0.25 (≈ 0.308 µM)
